Like-named read-outs stand apart in the source and are kept apart here.
Legend:
[1] = assay type: in vivo, human; conditions: for AUCu, geometric least-squares mean / Cmax,u, geometric least-squares mean / AUCu / Cmax,u: unbound
[2] = Hepatic impairment study: safety and tolerability; assay type: in vivo, human
In short: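 Adverse events were collected from screening until follow-up at 7–14 days postdose and coded by System Organ Class and preferred term (MedDRA 17.0). Vital signs, ECGs and clinical laboratory tests were also recorded. Single fasted oral doses were 50 mg (mild), 50 or 25 mg (moderate), 20 mg (severe Child-Pugh) and 50 mg (healthy).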

[3] = Renal impairment study: safety and tolerability; assay type: in vivo, human
In short: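 In the renal-impairment study, adverse events were recorded from screening until follow-up and coded by System Organ Class and preferred term (MedDRA 17.0). Vital signs, ECGs and clinical laboratory tests were also recorded. All subjects received a single fasted oral 50 mg dose. Healthy subjects returned for follow-up 3–7 days later.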

[4] = assay type: in vivo, human; conditions: for tmax / half-life: human, plasma, oral; for tmax: median (min-max); for half-life: arithmetic mean (SD); for AUCu/dose, geometric least-squares mean / Cmax,u/dose, geometric least-squares mean: unbound
[5] = Hepatic impairment study: excretion in urine; assay type: in vivo, human
In short: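 Urine from hepatic-impairment and healthy subjects was collected at −12 to 0 h predose, then 0–6, 6–12, 12–24, 24–36 and 36–48 h, and every 24 h to 120 h after a single oral dose. Dosing followed an overnight fast, with fasting until 4 h postdose. Analytes were measured by LC-MS/MS (positive electrospray, MRM) against carbon-13 internal standards.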

[6] = cited from earlier work
[7] = Unbound fraction in plasma; assay type: in vitro ADME, human; conditions: human, plasma, oral, fu,av, hepatic impairment study, median (min-max)
In short: (§1)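 Unbound fraction was measured in human plasma by ultrafiltration after a single oral dose. Ultrafiltrate was analysed by LC-MS/MS in MRM mode with carbon-13 internal standards. Within each subject, the mean percentage unbound from 3 results was applied to all of that subject's samples to give the average fraction unbound (fu,av).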

plasma proteins = assay: Unbound fraction in plasma; assay type: in vitro ADME, human
In short: as §1

[8] = Renal impairment study: excretion in urine and blood dialysate; assay type: in vivo, human
In short: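 Subjects were ESRD patients on haemodialysis or healthy subjects with creatinine clearance >80 mL/min, each given 50 mg orally while fasted. ESRD patients were dosed once after dialysis and, after a washout of ≥7 days, once 1 h before dialysis. Urine was collected predose and in intervals to 72 h. Dialysate spot samples were taken every 30 min, and parameters were derived by the area under the excretion rate curve method. Analysis was by LC-MS/MS.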

[9] = healthy subjects, 50 mg, geometric mean (gCV%)
[10] = ESRD, treatment period 1 (50 mg after dialysis), geometric mean (gCV%)
[11] = moderate hepatic impairment, 50 or 25 mg
[12] = severe hepatic impairment, 20 mg
[13] = non-Asian patients, 75 mg twice daily, used as exposure limit

AUC lower in the ESRD group (dosed post dialysis) vs healthy subjects ([1]; 50 mg): 28% | AUC lower when dosed before vs after dialysis ([1]; ESRD, 50 mg): 17% | Cmax lower when dosed before vs after dialysis ([1]; ESRD, 50 mg): 30% | CL/F [1, 9]: 19.1 L/h | Cmax ([1]; human, plasma, oral, 50 mg, Cmax, healthy subjects, geometric mean (gCV%)): 863 ng/mL | half-life ([1]; human, plasma, oral, 50 mg, t1/2, healthy subjects, arithmetic mean (SD)): 7.34 h | AUCu, geometric least-squares mean ([1]; ESRD, treatment period 1): 10.25 ng·h/mL | Cmax,u, geometric least-squares mean ([1]; ESRD, treatment period 1): 3.95 ng/mL | AUCu [1, 10]: 10.3 (20.1) ng·h/mL | Cmax,u [1, 10]: 3.95 (34.7) ng/mL | AUCu, geometric least-squares mean ([1]; healthy subjects): 10.55 ng·h/mL | Cmax,u, geometric least-squares mean ([1]; healthy subjects): 3.48 ng/mL | AUCu [1, 9]: 10.6 (23.0) ng·h/mL | Cmax,u [1, 9]: 3.48 (42.5) ng/mL | AUC/dose, geometric least-squares mean ([4]; healthy subjects, 50 mg): 53.64 ng·h/mL/mg | Cmax/dose, geometric least-squares mean ([4]; healthy subjects, 50 mg): 18.88 ng/mL/mg | tmax ([4]; 20 mg, severe hepatic impairment): 1 h | half-life ([4]; 50 mg, t1/2, healthy subjects): 8.02 h | half-life ([4]; 50 mg, t1/2, mild hepatic impairment): 7.72 h | half-life ([4]; 50 mg, t1/2, moderate hepatic impairment, 50 mg dose only): 9.92 h | tmax ([4]; 50 mg, healthy subjects): 1 h | tmax ([4]; 50 mg, mild hepatic impairment): 1.25 h | tmax ([4]; 50 mg, moderate hepatic impairment, 50 mg dose only): 1 h | AUC/dose lower than in healthy subjects ([4]; mild hepatic impairment): 14% | Cmax/dose lower than in healthy subjects ([4]; mild hepatic impairment): 22% | AUC/dose, geometric least-squares mean ([4]; mild hepatic impairment, 50 mg): 45.93 ng·h/mL/mg | Cmax/dose, geometric least-squares mean ([4]; mild hepatic impairment, 50 mg): 14.82 ng/mL/mg | AUC/dose higher than in healthy subjects ([4]; moderate hepatic impairment): 59% | Cmax/dose higher than in healthy subjects ([4]; moderate hepatic impairment): 25% | AUC/dose, geometric least-squares mean [4, 11]: 85.11 ng·h/mL/mg | Cmax/dose, geometric least-squares mean [4, 11]: 23.57 ng/mL/mg | AUC/dose higher than in healthy subjects ([4]; severe hepatic impairment): 57% | AUC/dose, geometric least-squares mean [4, 12]: 84.29 ng·h/mL/mg | Cmax/dose, geometric least-squares mean [4, 12]: 18.53 ng/mL/mg | AUCu/dose, geometric least-squares mean ([4]; healthy subjects, 50 mg): 0.1837 ng·h/mL/mg | Cmax,u/dose, geometric least-squares mean ([4]; healthy subjects, 50 mg): 0.06473 ng/mL/mg | AUCu/dose, geometric least-squares mean ([4]; mild hepatic impairment, 50 mg): 0.1271 ng·h/mL/mg | Cmax,u/dose, geometric least-squares mean ([4]; mild hepatic impairment, 50 mg): 0.04094 ng/mL/mg | AUCu/dose, geometric least-squares mean [4, 11]: 0.2585 ng·h/mL/mg | Cmax,u/dose, geometric least-squares mean [4, 11]: 0.07165 ng/mL/mg | AUCu/dose, geometric least-squares mean [4, 12]: 0.5828 ng·h/mL/mg | Cmax,u/dose, geometric least-squares mean [4, 12]: 0.1280 ng/mL/mg | dose excreted in urine ([5]; healthy subjects, 50 mg): 0.44% | dose excreted in urine ([5]; mild hepatic impairment, 50 mg): 0.46% | dose excreted in urine ([5]; moderate hepatic impairment): 0.50% | dose excreted in urine [5, 12]: 0.90% | fraction unbound ([7]; 20 mg, severe impairment): 0.0065 | fraction unbound ([7]; 50 mg, healthy subjects): 0.0035 | fraction unbound ([7]; 50 mg, mild impairment): 0.0028 | fraction unbound ([7]; 50 mg, moderate impairment, 50 mg dose only): 0.003 | difference of unbound fraction compared with healthy subjects (plasma proteins; hepatic impairment study, mild or moderate impairment): ≤ 20% | increase in the unbound fraction compared with healthy subjects (plasma proteins; hepatic impairment study, severe impairment): ~90% | fraction unbound (plasma proteins; human, plasma, oral, 50 mg, fu,av, renal impairment study, healthy subjects, median (min-max)): 0.004 | dose excreted in dialysate ([8]; ESRD, dosed 1 h before dialysis): 0.92% | fraction excreted in urine ([8]; healthy subjects, 50 mg): 0.49% | clearance ([8]; human, blood dialysate, oral, 50 mg): 9.63 mL/min | dialysis clearance in ESRD as percentage of CL/F in the healthy subjects group ([8]; in vivo): approximately 3%
SMILES: Cn1cnc2c(F)c(Nc3ccc(Br)cc3Cl)c(C(=O)NOCCO)cc21 [Selumetinib]
most frequently reported AEs, diarrhea and vomiting, each ([2]; all 32 subjects (N = 2 each)): 6.3% | subjects reporting at least 1 AE ([2]; all 32 subjects, mild or moderate severity): 15.6% | tolerability ([2]; single oral dose 20-50 mg): well tolerated | AEs reported ([3]; healthy subjects, 50 mg): No AEs were reported | tolerability ([3]; single oral dose 50 mg): well tolerated | dose linearity of pharmacokinetics ([6]; healthy volunteers): linear pharmacokinetics up to 75 mg | mean steady-state AUC(0-12) [6, 13]: 4736 ng·h/mL | mean steady-state Cmax [6, 13]: 1307 ng/mL

From publication PMC5412920 (Journal of Clinical Pharmacology, 2016)
